Laboratory results from ChEMBL document CHEMBL1154648, “1,3-Dipolar cycloaddition of C-aryl-N-phenylnitrones to (R)-1-(1-phenylethyl)-3-[(E)-arylmethylidene]tetrahydro-4(1H)-pyridinones: synthesis and antimycobacterial evaluation of enantiomerically pure spiroisoxazolidines” (2010).
In brackets after ≈: the same amount, converted by molar mass.

Each compound was assayed on Mycobacterium tuberculosis (assay: Antitubercular activity against Mycobacterium tuberculosis H37Rv after 28 days by agar dilution method). Details: 672 h.
Assay type: functional
In short: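 Tenfold serial dilutions were incorporated into Middlebrook 7H11 agar with OADC. The H37Rv inoculum came from fresh 7H11/OADC slants, set to 1 mg/mL wet weight in 0.05% Tween 80 saline and diluted 10^-2 (about 10^7 cfu/mL). 5 µL was spotted per tube and incubated at 37 °C, read at 28 days. MIC was the lowest concentration giving complete growth inhibition, tested in triplicate.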
For `Cc1ccc([C@@H]2C(c3ccc(Cl)cc3)=NO[C@]23CN([C@H](C)c2ccccc2)CCC3=O)cc1`, the MIC was 6.82 µM (≈ 3.13 µg/mL). In the case of `Cc1ccc([C@H]2N(c3ccccc3)O[C@H](c3ccccc3)[C@@]23CN([C@H](C)c2ccccc2)CCC3=O)cc1`, the MIC is reported as 24.9 µM (≈ 12.5 µg/mL). Work on `C[C@H](c1ccccc1)N1CCC(=O)[C@]2(C1)ON(c1ccccc1)[C@@H](c1ccccc1)[C@H]2c1ccccc1Cl` yielded an MIC of 23.9 µM (≈ 12.5 µg/mL). `C[C@H](c1ccccc1)N1CCC(=O)[C@@]2(C1)[C@@H](c1ccccc1)ON(c1ccccc1)[C@@H]2c1ccccc1` gave an MIC of 25.6 µM (≈ 12.5 µg/mL). Work on `Cc1ccc([C@H]2[C@@H](c3ccc(Cl)cc3)[C@@]3(CN([C@H](C)c4ccccc4)CCC3=O)ON2c2ccccc2)cc1` yielded an MIC of 11.6 µM (≈ 6.25 µg/mL). In the case of `Cc1ccc([C@@H]2[C@H](c3ccccc3Cl)[C@]3(CN([C@H](C)c4ccccc4)CCC3=O)ON2c2ccccc2)cc1`, the MIC is reported as 11.6 µM (≈ 6.25 µg/mL). `Cc1ccc([C@@H]2[C@H](c3ccccc3)N(c3ccccc3)O[C@]23CN([C@H](C)c2ccccc2)CCC3=O)cc1` showed an MIC of 12.4 µM (≈ 6.25 µg/mL). `Cc1ccc([C@@H]2[C@H](c3ccc(Cl)cc3)[C@]3(CN([C@H](C)c4ccccc4)CCC3=O)ON2c2ccccc2)cc1` gave an MIC of 23.3 µM (≈ 12.5 µg/mL). `NNC(=O)c1ccncc1` [ISONIAZID] gave an MIC of 0.36 µM (≈ 0.0494 µg/mL). With `Cc1ccc([C@H]2[C@@H](c3ccccc3)N(c3ccccc3)O[C@@]23CN([C@H](C)c2ccccc2)CCC3=O)cc1` the MIC was 24.9 µM (≈ 12.5 µg/mL). `C[C@H](c1ccccc1)N1CCC(=O)[C@]2(C1)ON(c1ccccc1)[C@@H](c1ccccc1)[C@H]2c1cccs1` gave an MIC of 6.33 µM (≈ 3.13 µg/mL). `C[C@H](c1ccccc1)N1CCC(=O)[C@]2(C1)ON=C(c1ccc(Cl)cc1)[C@H]2c1cccc2ccccc12` was tested, and the MIC was 25.2 µM (≈ 12.5 µg/mL). In the case of `Cc1ccc([C@H]2[C@@H](c3ccccc3)[C@@]3(CN([C@H](C)c4ccccc4)CCC3=O)ON2c2ccccc2)cc1`, the MIC is reported as 49.7 µM (≈ 25 µg/mL). For `Cc1ccc([C@H]2[C@@H](c3ccccc3Cl)[C@@]3(CN([C@H](C)c4ccccc4)CCC3=O)ON2c2ccccc2)cc1`, the MIC was 11.6 µM (≈ 6.25 µg/mL). `C[C@H](c1ccccc1)N1CCC(=O)[C@]2(C1)ON=C(c1ccccc1)[C@H]2c1ccccc1` was tested, and the MIC was 60.9 µM (≈ 25 µg/mL). `C[C@H](c1ccccc1)N1CCC(=O)[C@]2(C1)ON=C(c1ccccc1)[C@H]2c1ccccc1Cl` was tested, and the MIC was 7.03 µM (≈ 3.13 µg/mL). Compound `C[C@H](c1ccccc1)N1CCC(=O)[C@]2(C1)ON=C(c1ccc(Cl)cc1)[C@H]2c1ccccc1Cl` has an MIC of 3.25 µM (≈ 1.56 µg/mL). `Cc1ccc([C@@H]2[C@H](c3ccc(C)cc3)N(c3ccccc3)O[C@]23CN([C@H](C)c2ccccc2)CCC3=O)cc1` was tested, and the MIC was 6.06 µM (≈ 3.13 µg/mL). `Cc1ccc([C@H]2[C@@H](c3cccs3)[C@@]3(CN([C@H](C)c4ccccc4)CCC3=O)ON2c2ccccc2)cc1` showed an MIC of 24.6 µM (≈ 12.5 µg/mL). Work on `CO[C@H]1/C=C/O[C@@]2(C)Oc3c(C)c(O)c4c(O)c(c(/C=N/N5CCN(C)CC5)c(O)c4c3C2=O)NC(=O)/C(C)=C\C=C\[C@H](C)[C@H](O)[C@@H](C)[C@@H](O)[C@@H](C)[C@H](OC(C)=O)[C@@H]1C` [RIFAMPIN] yielded an MIC of 0.12 µM (≈ 0.0988 µg/mL). Work on `C[C@H](c1ccccc1)N1CCC(=O)[C@]2(C1)ON=C(c1ccc(Cl)cc1)[C@H]2c1ccc(Cl)cc1` yielded an MIC of 3.25 µM (≈ 1.56 µg/mL). Compound `C[C@H](c1ccccc1)N1CCC(=O)[C@@]2(C1)ON(c1ccccc1)[C@H](c1ccccc1)[C@@H]2c1ccccc1Cl` has an MIC of 5.98 µM (≈ 3.13 µg/mL). Work on `Cc1ccc([C@@H]2[C@H](c3ccccc3)[C@]3(CN([C@H](C)c4ccccc4)CCC3=O)ON2c2ccccc2)cc1` yielded an MIC of 49.7 µM (≈ 25 µg/mL). Compound `Cc1ccc([C@@H]2[C@H](c3ccc(C)cc3)[C@]3(CN([C@H](C)c4ccccc4)CCC3=O)ON2c2ccccc2)cc1` has an MIC of 3.02 µM (≈ 1.56 µg/mL). For `C[C@H](c1ccccc1)N1CCC(=O)[C@]2(C1)ON=C(c1ccccc1)[C@H]2c1cccc2ccccc12`, the MIC was 27.1 µM (≈ 12.5 µg/mL). With `C[C@H](c1ccccc1)N1CCC(=O)[C@@]2(C1)ON(c1ccccc1)[C@H](c1ccccc1)[C@@H]2c1ccccc1` the MIC was 25.6 µM (≈ 12.5 µg/mL). Work on `C[C@H](c1ccccc1)N1CCC(=O)[C@@]2(C1)ON=C(c1ccc(Cl)cc1)[C@H]2c1ccccc1` yielded an MIC of 14.1 µM (≈ 6.25 µg/mL). In the case of `C[C@H](c1ccccc1)N1CCC(=O)[C@]2(C1)ON=C(c1ccccc1)[C@H]2c1ccc(Cl)cc1`, the MIC is reported as 14.1 µM (≈ 6.25 µg/mL). For `Cc1ccc([C@@H]2C(c3ccccc3)=NO[C@]23CN([C@H](C)c2ccccc2)CCC3=O)cc1`, the MIC was 14.7 µM (≈ 6.25 µg/mL). `CC[C@@H](CO)NCCN[C@@H](CC)CO` [ETHAMBUTOL] gave an MIC of 7.64 µM (≈ 1.56 µg/mL). For `C[C@H](c1ccccc1)N1CCC(=O)[C@]2(C1)ON(c1ccccc1)[C@@H](c1ccccc1)[C@H]2c1ccccc1`, the MIC was 25.6 µM (≈ 12.5 µg/mL).

Each compound was assayed on Mycobacterium tuberculosis (assay: Ratio of MIC for drug to MIC for ethambutol against Mycobacterium tuberculosis H37Rv after 28 days by agar dilution method). Details: not given.
Assay type: functional
For `Cc1ccc([C@@H]2[C@H](c3ccc(C)cc3)[C@]3(CN([C@H](C)c4ccccc4)CCC3=O)ON2c2ccccc2)cc1`, the Ratio was 2.5.
